Test results: ChEMBL document CHEMBL1255391, “Rates and mechanisms of resistance development in Mycobacterium tuberculosis to a novel diarylquinoline ATP synthase inhibitor” (2010)
≈ marks a conversion by molar mass, not a printed value.

How the values were obtained:
Assay type in all cases: functional
[1] = test system: Mycobacterium tuberculosis; experiment: Antimicrobial activity against drug-susceptible Mycobacterium tuberculosis H37Rv
[2] = test system: Mycobacterium tuberculosis; experiment: Antimicrobial activity against drug-susceptible Mycobacterium tuberculosis isolate 4 expressing wild type atpE and F0 operon selected after 10 times MIC drug exposure
Summary of the method: (§1)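 Each resistant mutant clone (one colony picked per independent fluctuation culture selected on drug agar) is suspended in PBS, sonicated and applied by 96-pin replicator. Nonselective and rifampin control plates are included. Plates are read after 4 weeks; MIC is the lowest concentration with no visible growth.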

[3] = test system: Mycobacterium tuberculosis; experiment: Antimicrobial activity against drug-susceptible Mycobacterium tuberculosis isolate 4 expressing wild type atpE selected after 10 times MIC drug exposure; summary of the method: as §1
[4] = test system: Mycobacterium tuberculosis; experiment: Antimicrobial activity against drug-susceptible Mycobacterium tuberculosis isolate 6 expressing wild type atpE selected after 10 times MIC drug exposure; summary of the method: as §1
[5] = test system: Mycobacterium tuberculosis; experiment: Antimicrobial activity against drug-susceptible Mycobacterium tuberculosis H37Rv expressing wild type atpE selected after 10 times MIC drug exposure; summary of the method: as §1
[6] = test system: Mycobacterium tuberculosis; experiment: Antimicrobial activity against drug-susceptible Mycobacterium tuberculosis isolate 6 expressing wild type atpE selected after 30 times MIC drug exposure; summary of the method: as §1
[7] = test system: Mycobacterium tuberculosis; experiment: Antimicrobial activity against drug-susceptible Mycobacterium tuberculosis H37Rv expressing wild type atpE selected after 30 times MIC drug exposure; summary of the method: as §1
[8] = test system: Mycobacterium tuberculosis; experiment: Antimicrobial activity against drug-susceptible Mycobacterium tuberculosis Mycobacterium tuberculosis H37Rv expressing wild type atpE and F0 operon selected after 10 times MIC drug exposure; summary of the method: as §1

COc1nc2ccc(Br)cc2cc1[C@@H](c1ccccc1)[C@@](O)(CCN(C)C)c1cccc2ccccc12 [BEDAQUILINE]
MIC [1]: 0.03 µg/mL (≈ 0.054 µM)
MIC [2]: 0.3 µg/mL (≈ 0.54 µM)
MIC [3]: 0.12 µg/mL (≈ 0.216 µM)
MIC [4]: 0.24 µg/mL (≈ 0.432 µM)
MIC [5]: 0.48 µg/mL (≈ 0.864 µM)
MIC [6]: 0.12 µg/mL (≈ 0.216 µM)
MIC [7]: 0.24 µg/mL (≈ 0.432 µM)
MIC [8]: 0.48 µg/mL (≈ 0.864 µM)
